Assay results published in ChEMBL document CHEMBL1158339, “Synthesis and anti-microbial screening of some Schiff bases of 3-amino-6,8-dibromo-2-phenylquinazolin-4(3H)-ones” (2009).
≈ marks a conversion by molar mass, not a printed value.

Assays:
Aspergillus fumigatus [1] = assay: Antifungal activity against Aspergillus fumigatus ATCC 46645 after 48 hrs by agar streak dilution method; format: functional; settings: ATCC 46645, 48 h
In short: (§1)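 Fungal agar streak dilution. Stock […] in dimethyl formamide. Graded quantities go into molten sterile Sabouraud dextrose agar, poured at 40–50 °C to 3–4 mm depth and left to solidify. Plates are inoculated with about 10⁵ cfu/ml suspension and incubated 48 h at 37 °C. MIC is the lowest concentration with no visible growth.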

Aspergillus niger [2] = assay: Antifungal activity against Aspergillus niger ATCC 9029 at 100 ug/disk after 48 hrs by paper disk diffusion technique; format: functional; settings: ATCC 9029, 48 h, read-out: IZ
In short: (§2)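 Paper disc diffusion: autoclaved medium at 40–50 °C was seeded at 1 ml/100 ml with a suspension of about 10⁵ cfu/ml matched to McFarland standard and poured 3–4 mm deep. Discs impregnated with compound in dimethylformamide were placed on the set medium. There was 1 h pre-incubation at room temperature, then 48 h at 37 °C. Ketoconazole disc served as reference.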

Aspergillus niger [3] = assay: Antifungal activity against Aspergillus niger ATCC 9029 after 48 hrs by agar streak dilution method; format: functional; settings: ATCC 9029, 48 h; in short: as §1
Aspergillus fumigatus [4] = assay: Antifungal activity against Aspergillus fumigatus ATCC 46645 at 100 ug/disk after 48 hrs by paper disk diffusion technique; format: functional; settings: ATCC 46645, 48 h, read-out: IZ; in short: as §2
Klebsiella pneumoniae [5] = assay: microbe, parasite or virus in culture; settings: ATCC 11298, 24 h, read-out: IZ
Pseudomonas aeruginosa [6] = assay: microbe, parasite or virus in culture; settings: ATCC 2853, 24 h, read-out: IZ
Staphylococcus aureus [7] = assay: microbe, parasite or virus in culture; settings: ATCC 9144, 24 h, read-out: IZ
Bacillus cereus [8] = assay: Antibacterial activity against Bacillus cereus ATCC 11778 after 24 hrs by agar streak dilution method; format: functional; settings: ATCC 11778, 24 h
In short: as §1, with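 “Agar” for “Fungal agar”, “dilution MIC.” for “dilution.”, “nutrient” for “Sabouraud dextrose”, “streaked” for “inoculated”, “cfu/ml bacterial” for “cfu/ml”, “24” for “48”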

Micrococcus luteus [9] = assay: Antibacterial activity against Micrococcus luteus ATCC 4698 at 100 ug/disk after 24 hrs by paper disk diffusion technique; format: functional; settings: NCTC 2665, 24 h, read-out: IZ
Staphylococcus aureus [10] = assay: Antibacterial activity against Staphylococcus aureus ATCC 9144 after 24 hrs by agar streak dilution method; format: functional; settings: ATCC 9144, 24 h
In short: as §1, with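 “Agar” for “Fungal agar”, “dilution MIC.” for “dilution.”, “nutrient” for “Sabouraud dextrose”, “streaked” for “inoculated”, “cfu/ml bacterial” for “cfu/ml”, “24” for “48”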

[11] = test system: Staphylococcus epidermidis; assay: microbe, parasite or virus in culture; settings: ATCC 155, 24 h, read-out: IZ
Escherichia coli [12] = assay: microbe, parasite or virus in culture; settings: ATCC 25922, 24 h, read-out: IZ
Klebsiella pneumoniae [13] = assay: Antibacterial activity against Klebsiella pneumoniae ATCC 11298 after 24 hrs by agar streak dilution method; format: functional; settings: ATCC 11298, 24 h
In short: as §1, with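 “Agar” for “Fungal agar”, “dilution MIC.” for “dilution.”, “nutrient” for “Sabouraud dextrose”, “streaked” for “inoculated”, “cfu/ml bacterial” for “cfu/ml”, “24” for “48”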

Micrococcus luteus [14] = assay: Antibacterial activity against Micrococcus luteus ATCC 4698 after 24 hrs by agar streak dilution method; format: functional; settings: NCTC 2665, 24 h
In short: as §1, with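 “Agar” for “Fungal agar”, “dilution MIC.” for “dilution.”, “nutrient” for “Sabouraud dextrose”, “streaked” for “inoculated”, “cfu/ml bacterial” for “cfu/ml”, “24” for “48”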

Bacillus cereus [15] = assay: Antibacterial activity against Bacillus cereus ATCC 11778 at 100 ug/disk after 24 hrs by paper disk diffusion technique; format: functional; settings: ATCC 11778, 24 h, read-out: IZ
[16] = test system: Staphylococcus epidermidis; assay: Antibacterial activity against Staphylococcus epidermidis ATCC 155 after 24 hrs by agar streak dilution method; format: functional; settings: ATCC 155, 24 h
In short: as §1, with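 “Agar” for “Fungal agar”, “dilution MIC.” for “dilution.”, “nutrient” for “Sabouraud dextrose”, “streaked” for “inoculated”, “cfu/ml bacterial” for “cfu/ml”, “24” for “48”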

Escherichia coli [17] = assay: Antibacterial activity against Escherichia coli ATCC 25922 after 24 hrs by agar streak dilution method; format: functional; settings: ATCC 25922, 24 h
In short: as §1, with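 “Agar” for “Fungal agar”, “dilution MIC.” for “dilution.”, “nutrient” for “Sabouraud dextrose”, “streaked” for “inoculated”, “cfu/ml bacterial” for “cfu/ml”, “24” for “48”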

Staphylococcus aureus [18] = assay: Antibacterial activity against Staphylococcus aureus ATCC 9144 after 24 hrs by paper disk diffusion technique; format: functional
In short: (§3)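 Paper disc diffusion. Nutrient agar autoclaved 120 °C, 30 min, then inoculated at 40–50 °C with 1 ml/100 ml of a 10⁵ cfu/ml suspension matched to McFarland standard and poured to 3–4 mm. Discs impregnated with compound in dimethyl formamide are laid on the solidified agar. Plates are held 1 h at room temperature, then 24 h at 37 °C.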

Escherichia coli [19] = assay: Antibacterial activity against Escherichia coli ATCC 25922 after 24 hrs by paper disk diffusion technique; format: functional; in short: as §3
Pseudomonas aeruginosa [20] = assay: Antibacterial activity against Pseudomonas aeruginosa ATCC 2853 after 24 hrs by agar streak dilution method; format: functional; settings: ATCC 2853, 24 h
In short: as §1, with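 “Agar” for “Fungal agar”, “dilution MIC.” for “dilution.”, “nutrient” for “Sabouraud dextrose”, “streaked” for “inoculated”, “cfu/ml bacterial” for “cfu/ml”, “24” for “48”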

Pseudomonas aeruginosa [21] = assay: Antibacterial activity against Pseudomonas aeruginosa ATCC 2853 after 24 hrs by paper disk diffusion technique; format: functional; in short: as §3
Bacillus cereus [22] = assay: Antibacterial activity against Bacillus cereus ATCC 11778 after 24 hrs by paper disk diffusion technique; format: functional; in short: as §3
Aspergillus niger [23] = assay: Antifungal activity against Aspergillus niger ATCC 9029 after 48 hrs by paper disk diffusion technique; format: functional
In short: (§4)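 Fungal disc diffusion. Autoclaved (120 °C, 30 min) medium is inoculated at 40–50 °C with 1 ml/100 ml of a 10⁵ cfu/ml McFarland-matched suspension and poured to 3–4 mm. Compound-impregnated paper discs in dimethyl formamide are applied. Plates are held 1 h at room temperature, then incubated 48 h at 37 °C.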

Klebsiella pneumoniae [24] = assay: Antibacterial activity against Klebsiella pneumoniae ATCC 11298 after 24 hrs by paper disk diffusion technique; format: functional; in short: as §3
[25] = test system: Staphylococcus epidermidis; assay: Antibacterial activity against Staphylococcus epidermidis ATCC 155 after 24 hrs by paper disk diffusion technique; format: functional; in short: as §3
Micrococcus luteus [26] = assay: Antibacterial activity against Micrococcus luteus ATCC 4698 after 24 hrs by paper disk diffusion technique; format: functional; in short: as §3
Aspergillus fumigatus [27] = assay: Antifungal activity against Aspergillus fumigatus ATCC 46645 after 48 hrs by paper disk diffusion technique; format: functional; in short: as §4

SMILES: CC(=O)N1CCN(c2ccc(OCC3COC(Cn4ccnc4)(c4ccc(Cl)cc4Cl)O3)cc2)CC1 (centres undefined) [KETOCONAZOLE]
- MIC (Aspergillus fumigatus [1]): 0.23 µg/mL (≈ 0.433 µM)
- zone of inhibition at 100 µg/disc (Aspergillus niger [2]): 30 mm
- MIC (Aspergillus niger [3]): 6.1 µg/mL (≈ 11.5 µM)
- zone of inhibition at 100 µg/disc (Aspergillus fumigatus [4]): 29 mm

SMILES: O=C(O)c1cn(C2CC2)c2cc(N3CCNCC3)c(F)cc2c1=O [CIPROFLOXACIN]
- zone of inhibition at 100 µg/disc (Klebsiella pneumoniae [5]): 33 mm
- zone of inhibition at 100 µg/disc (Pseudomonas aeruginosa [6]): 33 mm
- zone of inhibition at 100 µg/disc (Staphylococcus aureus [7]): 29 mm
- MIC (Bacillus cereus [8]): 0.3 µg/mL (≈ 0.905 µM)
- zone of inhibition at 100 µg/disc (Micrococcus luteus [9]): 30 mm
- MIC (Staphylococcus aureus [10]): 0.2 µg/mL (≈ 0.604 µM)
- zone of inhibition at 100 µg/disc [11]: 31 mm
- zone of inhibition at 100 µg/disc (Escherichia coli [12]): 32 mm
- MIC (Klebsiella pneumoniae [13]): 0.1 µg/mL (≈ 0.302 µM)
- MIC (Micrococcus luteus [14]): 0.1 µg/mL (≈ 0.302 µM)
- zone of inhibition at 100 µg/disc (Bacillus cereus [15]): 29 mm
- MIC [16]: 0.39 µg/mL (≈ 1.18 µM)

SMILES: CN(C)c1ccc(/C=N/n2c(-c3ccccc3)nc3c(Br)cc(Br)cc3c2=O)cc1
- MIC (Escherichia coli [17]): 29.1 µg/mL (≈ 55.3 µM)
- inhibition zone (IZ) (Staphylococcus aureus [18]): 19 mm
- inhibition zone (IZ) (Escherichia coli [19]): 20 mm
- MIC (Aspergillus fumigatus [1]): 15.9 µg/mL (≈ 30.2 µM)
- MIC (Bacillus cereus [8]): 30.1 µg/mL (≈ 57.2 µM)
- MIC (Pseudomonas aeruginosa [20]): 32.1 µg/mL (≈ 61 µM)
- MIC (Aspergillus niger [3]): 14.7 µg/mL (≈ 27.9 µM)
- MIC (Staphylococcus aureus [10]): 27.9 µg/mL (≈ 53 µM)
- inhibition zone (IZ) (Pseudomonas aeruginosa [21]): 18 mm
- inhibition zone (IZ) (Bacillus cereus [22]): 19 mm
- MIC (Klebsiella pneumoniae [13]): 22.7 µg/mL (≈ 43.1 µM)
- MIC (Micrococcus luteus [14]): 26.2 µg/mL (≈ 49.8 µM)
- inhibition zone (IZ) (Aspergillus niger [23]): 19 mm
- inhibition zone (IZ) (Klebsiella pneumoniae [24]): 23 mm
- MIC [16]: 19.8 µg/mL (≈ 37.6 µM)
- inhibition zone (IZ) [25]: 25 mm
- inhibition zone (IZ) (Micrococcus luteus [26]): 21 mm
- inhibition zone (IZ) (Aspergillus fumigatus [27]): 22 mm
